Bioassay records (PubChem BioAssay)
RGS4 block – inhibitors of human RGS4; B-score at 10 µM; P49798; HEK293 M3R/RGS4 inducible, Fluo-4 calcium flux; active compounds read high; triggered by carbachol at its EC20; 310,000 tested, 0.45% active; AID 463165;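 active = B-score, a plate-corrected calcium signal, over three deviations above library mean, with baseline fluorescence within five deviations of library mean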;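 note: RGS4 expression induced by doxycycline in cells with stable M3 receptor; B-score is computed from the integrated fluorescence ratio over baseline after carbachol; higher B-score means a larger calcium signal and so more RGS4 inhibition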
Target sequence (P49798 whole entry, looked up): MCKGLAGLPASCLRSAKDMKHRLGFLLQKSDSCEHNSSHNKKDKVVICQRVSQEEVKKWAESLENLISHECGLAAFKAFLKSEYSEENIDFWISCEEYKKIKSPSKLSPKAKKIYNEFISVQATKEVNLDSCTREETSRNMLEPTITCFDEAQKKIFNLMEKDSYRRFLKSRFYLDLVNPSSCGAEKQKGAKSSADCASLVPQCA
MrgX1 PAM – human MrgX1 positive allosteric modulation, primary screen; Q96LB2; MrgX1-HEK293, Fluo-4 calcium flux, FDSS; active compounds read high; B-score at 10 µM; 310,000 tested, 0.63% active;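 active = plate-corrected calcium response at least 3 library SD above typical, normal starting fluorescence, not activating the receptor alone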;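 note: compound read alongside a low EC10 to EC30 dose of BAM8-22 agonist; peak minus trough fluorescence over baseline measured at the second addition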
Target sequence (Q96LB2 whole entry, looked up): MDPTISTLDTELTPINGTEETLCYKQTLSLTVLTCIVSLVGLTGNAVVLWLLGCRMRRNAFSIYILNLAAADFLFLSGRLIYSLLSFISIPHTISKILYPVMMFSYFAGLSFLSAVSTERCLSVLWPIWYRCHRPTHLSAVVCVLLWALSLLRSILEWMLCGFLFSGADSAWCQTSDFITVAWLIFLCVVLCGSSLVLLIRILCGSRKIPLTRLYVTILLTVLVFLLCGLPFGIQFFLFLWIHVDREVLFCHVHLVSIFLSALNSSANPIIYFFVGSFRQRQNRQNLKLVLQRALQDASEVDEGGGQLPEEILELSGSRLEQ
RGS4 act – RGS4 potentiation or activation. HEK293 M3R/inducible RGS4, carbachol calcium flux Fluo4; active compounds read low. B-score at 10 µM. 310,000 tested, 0.92% active. AID 463111;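 active = B-score of the integrated calcium signal more than 4 SD below the library mean, with starting fluorescence not abnormally high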;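 note: negative B-score means reduced calcium response which marks RGS4 activation or potentiation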
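System: HEK293 FlpIn-TREx cells, stable M3R, doxycycline-inducible RGS4. Timing: overnight RGS4 induction, 30 min dye load 37 °C, 20 min compound RT. Also added: carbachol, ECmax concentration. Measured by: Fluo4 fluorescence kinetic imaging of calcium. Evaluation: integrated calcium ratio converted to B score.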
MrgX1 antag – human MrgX1 receptor antagonism, primary screen; MRGX1-HEK293 calcium flux, Fluo-4, BAM8-22 antagonism; active compounds read low; B-score at 10 µM; 310,000 tested, 1.3% active; AID 588676;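 active = calcium-response B-score plate-corrected more than 3 library SD below zero, starting fluorescence within 5 deviations, no agonist response on first addition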;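 note: peak minus trough fluorescence over baseline after final BAM8-22 challenge near maximal dose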
MrgX1 ag – human MrgX1 receptor agonism, primary screen. 310,000 tested, 0.44% active. AID 588627. B-score at 10 µM. MrgX1-HEK293 cells, Fluo-4 calcium fluorescence, agonist mode; active compounds read high. Q96LB2;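 active = calcium response B-score plate-corrected fluorescence ratio at least 3 library SD, with starting fluorescence B-score inside 5 SD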
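System – MrgX1-expressing HEK293 cells · Incubation – cells plated overnight, dye loaded 0.5 h 37 °C, 0.5 h room temperature · Technique – kinetic Fluo-4 NW fluorescence of intracellular calcium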
Each line names hits and unclear results; the compound was inactive in the other large screens. Shown are actives, neighbours in structure and some others; about 3.5% of the full set was active somewhere.

CC(C)NC(=O)c1cnc(Sc2ncc(C(F)(F)F)cc2Cl)n1C	RGS4 act -7.6
O=C(Nc1ccccc1C(=O)Nc1ccc2c(c1)OCO2)c1cccs1	none
NC(=O)c1ccc(N2CCCCC2)c(N2C(=O)C3CC=CCC3C2=O)c1 (configuration not stated)	none
Cc1cccc(C(=O)O/N=C2/CC3CCC2(C)C3(C)C)c1 (configuration not stated)	MrgX1 PAM 8.2
O=C(Nc1cccc([N+](=O)[O-])c1)c1cc(S(=O)(=O)Nc2ccccn2)ccc1Cl	none
O=C1c2cccc3c([N+](=O)[O-])ccc(c23)C(=O)N1CCc1ccccn1	none
Cn1c(N)c(-c2ccccc2)c2ccc([N+](=O)[O-])cc2c1=O	MrgX1 ag 29.8
CCOC(=O)C1=C(COC(=O)/C=C/c2ccccc2Cl)NC(=O)NC1C (configuration not stated)	MrgX1 PAM 8.47
NCCNC(=O)Cc1cccc(NC(=O)Cc2ccc(Nc3ncnc4c3ncn4[C@@H]3O[C@H](CO)[C@@H](O)[C@H]3O)cc2)c1	MrgX1 PAM 8.2
Cc1ccc(OCCCC(=O)NC(C)c2ccccc2)cc1 (configuration not stated)	none
C=CCC(C)(NCc1ccccc1)c1ccc(C)cc1 (configuration not stated)	MrgX1 PAM 7.6
Cc1cc(C)cc(-n2c(C)cc(/C=N\NC(=O)COc3cccc4cccnc34)c2C)c1	RGS4 act -8.7
CC1(C)CC(=O)C(C(c2cc([N+](=O)[O-])ccc2Cl)C2C(=O)CC(C)(C)CC2=O)C(=O)C1	none
Cc1ccc(C2C(C#N)=C(N)Oc3n[nH]c(-c4ccccc4)c32)o1 (configuration not stated)	MrgX1 ag 50.2
CCOc1ccc(C(=O)NCCNC(=O)c2ccc(OCC)cc2)cc1	none
Fc1ccc(N=c2ssnc2Cl)c(F)c1	MrgX1 ag 35
O=CN1CCCN(Cc2nc(Cc3ccccc3F)no2)CC1	none
Cn1cccc1CC(=O)N/N=C/c1ccc(Cl)cc1	MrgX1 PAM 11
CCN(c1ccc(NC(=O)c2ccc(Cl)nc2)cc1)C(C)C	none
CCN(CC)C(=O)C(=O)c1cn(CCOc2ccccc2)c2ccccc12	RGS4 act -7.1
O=C(CSc1nnc(NC(=O)c2ccccc2Cl)s1)Nc1ccc2c(c1)oc1ccccc12	MrgX1 antag -4.6
Cc1cc(C(=O)N2CCCC(CCC(=O)N3CCN(c4ccccn4)CC3)C2)c(C)o1 (configuration not stated)	none
Cc1cc(C)nc(/N=C(\N)Nc2ccc([N+](=O)[O-])cc2)n1	none
CCn1c2ccc(C)cc2c2nnc(SCCN3CCCCC3)nc21	none
CCCCn1c(N)c(N(CCOC)C(=O)c2ccc3c(c2)C(=O)N(c2cc(C)ccc2C)C3=O)c(=O)[nH]c1=O	MrgX1 PAM 11.9
COC(=O)c1ccc2c(C)c(C(C)(C)O)[nH]c2c1	none
COc1ccc(C2(C)NC(=O)N(CC(=O)Nc3cccnc3Cl)C2=O)cc1 (configuration not stated)	none
CCCCN(C(=O)C(C)Oc1cccc(Cl)c1)c1c(N)n(CCC)c(=O)[nH]c1=O (configuration not stated)	MrgX1 antag -5.11
CCC1(C(=O)c2ccccc2)C(c2ccc([N+](=O)[O-])cc2)C1(C(=O)OC)C(=O)OC (configuration not stated)	MrgX1 ag 27
CCOc1ccc2nc3cc(NCc4ccc(OC)cc4)ccc3c(N)c2c1	RGS4 act -7.56
Cc1nc(-c2nc(-c3c(C(=O)NN)noc3C)cs2)cs1	MrgX1 antag -5.87
COc1cc(NC(=O)CN(C)C2CCCCC2)c(C)cc1[N+](=O)[O-]	MrgX1 antag -5.24
COc1ccc(-c2nn(-c3ccccc3)cc2C(=O)NC(=S)NNC(=O)c2ccncc2)cc1	MrgX1 antag -4.6
CC(=O)Nc1sc(N/N=C/c2ccccc2)nc1-c1ccc(C)cc1	none
N/C(=N\OC(=O)c1cccnc1)c1ccccc1Cl	none
COc1ccc(NC(=O)/C=C/c2ccccc2)c([N+](=O)[O-])c1	MrgX1 antag -7.1
CC(Oc1ccc(Br)cc1)C(=O)Nc1ccc(N2CCOCC2)cc1N1CCOCC1 (configuration not stated)	none
CCC(C)[C@H]1CN=C(N)N1CC1CCCCC1 (some centres not stated)	none
CC(C)N(C(=S)Nc1cccc(C(F)(F)F)c1)C(C)c1ccccn1 (configuration not stated)	MrgX1 antag -9.46
O=C(Nc1cccc(/C=C/c2ccccn2)c1)c1ccc(-n2cncn2)c([N+](=O)[O-])c1	RGS4 act -7.7
CCN(CC)CCn1c(=S)[nH]c2cc(C(=O)N3CC=C(c4ccccc4)CC3)ccc2c1=O	MrgX1 PAM 8.46
COc1cc(/C=C2\C(=O)NN(c3ccc(C)cc3)C2=O)cc([N+](=O)[O-])c1O	none
Cc1ccc(C(=O)N2CCCC(CCC(=O)N3CCN(c4ccccn4)CC3)C2)cn1 (configuration not stated)	none
COc1cc(C(=O)OCC(=O)N(C)c2ccccc2)cc(OC)c1OC	none
Cc1ccc(-n2nnnc2-c2cccs2)cc1[N+](=O)[O-]	RGS4 act -7.4
COc1ccc(CCNC(=O)C2c3ccccc3C(=O)N2CCC(C)C)cc1OC (configuration not stated)	none
CN(CC(=O)NCc1ccc(F)cc1)CC(=O)Nc1ccc(Cl)c(C(F)(F)F)c1	MrgX1 antag -5.6
CCNc1ccc(Br)cc(C(=O)/C=C/c2ccccc2Cl)c1=O	MrgX1 antag -5.96
COc1ccc(N(CC(=O)NCCSCc2ccccc2C)S(=O)(=O)c2ccccc2)cc1	RGS4 act -7.8
COc1ccc(C(=O)NC(=S)NNC(=O)c2ccc(NC(=O)C(C)C)cc2)cc1	MrgX1 antag -5.8
O=C(Nc1ccccc1)ON=C1CCCC1	none
CC1CCN(CCOCCOc2ccc(Br)cc2Cl)CC1	RGS4 act -7.19
COc1cccc(C(=O)Nc2c(C)n[nH]c2C)c1	none
COc1ccc(-c2cc(-c3ccccc3)nc(Cl)n2)cc1OC	RGS4 act -7
Cc1cccc(C)c1NC(=O)CC(NCc1ccco1)C(=O)O (configuration not stated)	none
O=C(CNC(=O)c1ccc(F)cc1)NCc1ccc(Cl)cc1	none
Cc1n[nH]c(C)c1N=Nc1cc(Cl)ccc1Cl	MrgX1 antag -5.36
Cn1c(=O)c2c(nc(CN3CCc4ccccc4C3)n2CCCO)n(C)c1=O	none
NC(=S)NN=C1c2cc(OCCN3CCOCC3)ccc2-c2ccc(OCCN3CCOCC3)cc21	RGS4 act -7.4
CSc1ccc(/C=C2/C(=N)N3N=C(CC(=O)N4CCCC4)SC3=NC2=O)cc1	MrgX1 ag 30.5
O=C(/C=C/c1ccc([N+](=O)[O-])s1)N1CCCC1	MrgX1 antag -4.6
O=C(COc1ccc(Cl)cc1Cl)Nc1ccccc1F	RGS4 act -7.2
